# Source: PubChem BioAssay (The Scripps Research Institute Molecular Screening Center)
# This is a sample that favours compounds with a hit; in the whole collection about 3% have one here.
# TAAR1 antag – antagonists of human TAAR1; inhibition, % at 3 µM; Q96RJ0; CHO RD-HGA16 TAAR1, Fluo-8 calcium fluorescence, antagonist; hit rate 1.5% among 360,000; AID 624466;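 active = inhibition above a per-plate cutoff, the mean inhibition of test compounds on that plate plus 3 SD, cut at about 49% in these data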
# Target sequence (Q96RJ0 whole entry, looked up): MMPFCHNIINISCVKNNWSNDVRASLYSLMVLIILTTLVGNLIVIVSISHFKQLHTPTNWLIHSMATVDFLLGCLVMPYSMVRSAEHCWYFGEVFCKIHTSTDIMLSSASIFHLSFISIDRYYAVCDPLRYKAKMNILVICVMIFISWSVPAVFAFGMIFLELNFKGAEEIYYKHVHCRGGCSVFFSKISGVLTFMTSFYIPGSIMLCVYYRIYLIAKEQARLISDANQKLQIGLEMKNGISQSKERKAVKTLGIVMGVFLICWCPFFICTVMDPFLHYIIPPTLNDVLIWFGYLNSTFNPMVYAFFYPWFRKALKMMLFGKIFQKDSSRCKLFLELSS
#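 Test system – hTAAR1-expressing CHO RD-HGA16 cells, Gα16-coupled · Reagent – β-PEA at EC80 concentration, post-compound challenge · Compound dosing – 3 µM, single point · Timing – 140 s kinetic read after compound, 140 s after agonist · Detection – Fluo-8 intracellular calcium dye fluorescence, real-time kinetic reads · Control set – DMSO and EC80 PEA controls · Repeats – n of 1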
# M4 PAM – positive allosteric modulators of human muscarinic M4 receptor; activation, % at 3 µM; CHO-K1 hM4/Gqi5, Fluo-8 calcium fluorescence, ACh EC20; 0% = ACh EC20, 100% = maximal ACh; AID 624126; hit rate 0.4% among 360,000; P08173;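 active = activation above its plate's cutoff, the mean activation of sample wells plus 3 SD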
# TAAR1 ag – agonists of human TAAR1 | hit rate 0.99% among 360,000 | activation, % at 3 µM | AID 624467 | CHO RD-HGA16 TAAR1, Fluo-8 calcium fluorescence; vehicle wells 0%, saturating PEA agonist 100%;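 active = activation above the mean activation of all test compounds in the run plus 3 SD, cut at about 38% in these data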
#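 Assay system: CHO-derived RD-HGA16 cells with stable Gα16 and human TAAR1; timing: 17-24 h seeding, 75 min 37 °C dye, 30 min RT; read-out: % activation from peak over basal fluorescence ratio, DMSO-to-PEA scaled; measured by: kinetic Fluo-8 calcium fluorescence; benchmarks: low control DMSO, high control PEA (EC100); doses: 3 µM single concentration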
# M4 antag – CHRM4 antagonism in calcium assay; CHO-hM4 cells, ACh EC80, Fluo-8 calcium fluorescence; hit rate 0.73% among 360,000; P08173; inhibition, % at 3 µM;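 active = inhibition above its plate's cutoff, the mean inhibition of sample wells plus 3 SD, cut at about 27% in these data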
# CHRM4 agonist – agonists of human muscarinic M4 receptor (CHRM4); P08173; CHO-K1 hM4/Gqi5, Fluo-8 calcium fluorescence; vehicle 0%, full acetylcholine response 100%; activation, % at 3 µM; hit rate 0.14% among 360,000; AID 624127;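 active = activation above the run mean over all test wells plus 3 SD, cut at about 32% in these data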;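 note: peak over basal fluorescence ratio per well then scaled between controls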
# nonsel antag count – nonselective antagonism, TAAR1 counter-screen; counterscreen cell line, calcium fluorescence, antagonist mode; inhibition, % at 3 µM; shares compounds with TAAR1 antag; hit rate 77% among 2,400; in the data active = inhibition above about 22%;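 note: CHO-Ga16 host cells stimulated with ATP at an EC80 level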
# TAAR1 ant conf – confirmation of human TAAR1 antagonists; shares compounds with TAAR1 antag; inhibition, % at 3 µM; TAAR1-expressing cells, fluorescence antagonist read-out; hit rate 40% among 2,400; in the data active = inhibition above about 49%;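 note: CHO-Ga16 host cells challenged with agonist PEA near its EC80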
# Ga16 nonsel ag – nonselective Ga16 agonist in TAAR1 antagonist counter-screen; shares compounds with TAAR1 antag; Ga16-expressing cells, calcium fluorescence, agonist counterscreen; activation, % at 3 µM; hit rate 18% among 2,400; in the data active = activation above about 12%
# TAAR1 ag count – TAAR1 agonism, antagonist counter-screen | hTAAR1 cell line, fluorescence activation, agonist mode | activation, % at 3 µM | AID 651955 | shares compounds with TAAR1 antag | hit rate 2% among 2,400; in the data active = activation above about 37%;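 note: CHO cells stably expressing TAAR1 with calcium dye readout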
# Hits are given with their value; 0 = inactive; - = not tested or not shown.
SMILES,TAAR1 antag,M4 PAM,TAAR1 ag,M4 antag,CHRM4 agonist,nonsel antag count,TAAR1 ant conf,Ga16 nonsel ag,TAAR1 ag count
CC(C)C[C@@H](CN)NC(=O)c1nc[nH]c1C(=O)N[C@@H](C)C(=O)CNC[C@H](C)NC(=O)c1nc[nH]c1C(=O)N[C@@H](CC(C)C)C(=O)O,0,0,0,0,0,-,-,-,-
CC(=O)c1ccc(S(=O)(=O)N2CCN(C(=O)C(=O)c3cccc(C(F)(F)F)c3)CC2)cc1,0,-,0,-,-,-,-,-,-
C[C@@H]1CN([C@@H](C)CO)C(=O)CCCn2cc(nn2)CO[C@H]1CN(C)C(=O)c1ccc(N2CCN(C)CC2)cc1,0,-,0,-,-,-,-,-,-
O=C(NC(=S)NNC(=O)c1ccccc1O)c1cccs1,0,0,0,0,0,-,-,-,-
COc1ccnc(Oc2ccc(F)cc2)c1C(=O)N/C=N/OCc1ccc(Cl)cc1Cl,63,0,0,0,0,29,57,13,0
COc1ccc(CN(C2CCCC2)S(=O)(=O)c2cc(Br)ccc2Br)c(OC)c1,0,-,0,-,-,-,-,-,-
COc1ccc(Nc2nc(N)c([N+](=O)[O-])c(N3CCCC3)n2)cc1,0,0,0,0,0,-,-,-,-
CSc1nc(N)nc(SCC(=O)OC(C)C)c1C#N,0,0,0,0,0,-,-,-,-
O=C(c1cccc(OC2CCN(Cc3cc(F)cc(F)c3)CC2)c1)N1CCCC1,0,0,0,0,0,-,-,-,-
COC(=O)[C@]12C[C@H](CC(=O)NCCCN3CCCC3=O)C(=O)N(Cc3ccccc3)C1=C[C@H](C1CCCC1)O[C@@H]2C,0,-,0,-,-,-,-,-,-
COc1ccc(-c2cc(NC(=O)Cc3c[nH]c4ccccc34)ccc2Nc2cccnc2)c(OC)c1,64.3,-,0,-,-,31.8,52.2,0,0
Cc1nn(-c2ccc(C(=O)O)cc2)c(N)c1-c1ccccc1,0,0,0,0,0,-,-,-,-
CCOC(=O)C(CNc1ccc(OCc2ccccc2)cc1)NC(=O)c1ccccc1 (stereo unspecified),0,-,0,-,-,-,-,-,-
O=C(NC[C@H]1CCCO1)c1cccc2c1C(=O)c1ccc(-c3ccc(F)cc3OCc3ccccc3)cc1S2(=O)=O,68.7,0,0,0,0,37.0,51.3,0,0
O=C1[C@H]2[C@@H](/C=C/c3ccccc3)N3C(=O)CN(Cc4ccccn4)C(=O)[C@@]3(Cc3ccccc3)[C@H]2C(=O)N1c1ccccc1,70,0,0,0,0,28,0,0,0
Cc1cc(C)n(-c2ccc(C(=O)Nc3ccc(C)c(S(=O)(=O)N4CCOCC4)c3)cc2)n1,78,0,0,0,0,41,55,14,0
Cc1ccc(C)c(S(=O)(=O)N2CCN(C(=O)Cc3sc(C)nc3-c3ccc(F)cc3)CC2)c1,59,0,0,0,0,23,0,0,0
CCOC(=O)C1=C(CC)Nc2ccccc2N=C1NC(=O)c1oc2ccccc2c1C,73.9,0,0,0,0,27.1,52.9,0,0
Cc1cc(C)cc(OCC(=O)Nc2cccc(-c3nc4ncccc4o3)c2)c1,70.4,0,0,0,0,30.8,58.0,0,0
COc1cc(/C=C2\SC(=S)N(CCCCC(=O)O)C2=O)ccc1OS(=O)(=O)c1ccc(C)cc1,65,0,0,0,0,50,50,12,0
O=C1c2ccccc2C(Nc2ccc3c(c2)OCCO3)N1Cc1ccc2c(c1)OCO2 (stereo unspecified),63.1,0,0,0,0,0,0,0,0
COc1ccc(C(CC(=O)O)c2ccc3c(c2)OCO3)cc1 (stereo unspecified),0,0,0,0,0,-,-,-,-
COc1ccccc1NC(=O)Nc1nc(CC(=O)Nc2ccc(F)cc2)cs1,52,0,0,0,0,22,0,0,0
Cc1cc(C)nc(NN2C(=O)/C(=C/c3ccccc3)SC2=S)n1,0,0,0,0,0,-,-,-,-
O=C(CN1CCN(c2ccccn2)CC1)Nc1ccccc1C(=O)Nc1ccccc1,65,0,0,0,0,27,0,0,0
SMILES,TAAR1 antag,M4 PAM,TAAR1 ag,M4 antag,CHRM4 agonist,nonsel antag count,TAAR1 ant conf,Ga16 nonsel ag,TAAR1 ag count
CCOC(=O)CCCN(c1[nH]c(C)c(C)c1C#N)S(=O)(=O)c1ccc(C)cc1,0,0,0,0,0,-,-,-,-
CCOC(=O)c1sc(N)c(C(=O)OC)c1C,0,0,0,0,0,-,-,-,-
O=C(Nc1ccc(CN2CCOCC2)cc1)c1cccc(-c2cc3ccccc3oc2=O)c1,63.6,0,0,0,0,27.3,0,0,0
CCn1c2ccccc2c2cc(NC(=O)c3coc(=O)c(Br)c3)ccc21,105.4,0,0,0,0,0,0,0,0
O=C(N/N=C\c1cccc(F)c1)c1ccc(-c2ccccc2)cc1,57,0,0,0,0,0,0,0,0
CC(=O)c1c(C)[nH]c(C(=O)COC(=O)c2cc(C)oc2C)c1C,0,0,0,0,0,-,-,-,-
COc1cc(OC)c(NS(=O)(=O)c2cc(C(=O)NCCCN3CCOCC3)ccc2C)cc1Cl,0,0,0,0,0,-,-,-,-
Cc1cccc(OCC(=O)Nc2ccc(C(=O)Nc3ccccc3C(=O)O)cc2)c1,0,0,0,0,0,-,-,-,-
COc1ccccc1-c1cc(NC(C)=O)c2ncc(-c3cccc(C(C)=O)c3)n2c1,86,0,0,0,0,32,53,0,0
CC(C)(C)Cc1c(-c2ccc(C#N)cc2)nc2ccc(Cl)cn12,0,0,0,0,0,-,-,-,-
O=C(Nc1cccc(NC(=O)c2ccc(-c3cccc(Br)c3)o2)c1)c1ccco1,52.1,0,0,33.5,0,25.4,0,0,0
C[C@@H]1CC=C[C@@H]2[C@H]1C(=O)N(Cc1ccccc1)[C@H]2c1ccccc1Br,69.8,0,0,0,0,0,0,0,0
COCCNC(=O)C1(C)CCCN(C(=O)c2ccc(-c3ccccc3)cc2)C1 (stereo unspecified),0,0,0,0,0,-,-,-,-
COC(=O)[C@]12C[C@H](CC(=O)N3CCOCC3)C(=O)N(Cc3ccc4c(c3)OCO4)C1=C[C@H](COCc1ccccc1)O[C@@H]2C,0,-,0,-,-,-,-,-,-
Cc1ccccc1N(CC(=O)N1CCN(Cc2ccccc2)CC1)S(C)(=O)=O,0,0,0,0,0,-,-,-,-
Cc1nn2c(C)c(C(=O)Nc3ccccc3)cnc2c1-c1ccccc1,58,0,0,0,0,25,0,0,0
O=C(Nc1cccc(NC(=O)c2ccco2)c1)c1ccccc1,0,0,0,0,0,-,-,-,-
CCOc1cc(/C=N/NC(N)=O)cc(Br)c1OCC(=O)Nc1cccc2ccccc12,66.3,0,0,0,0,30.5,54.9,13.8,0
